The values below come from ChEMBL document CHEMBL4138193, “Novel indole and triazole based hybrid molecules exhibit potent anti-adipogenic and antidyslipidemic activity by activating Wnt3a/β-catenin pathway” (Eur J Med Chem, 2018).

In assay [1] the test system is Syrian golden hamster. Briefly: Induction of reverse cholestrol transport in high fat diet-induced dyslipidemia Syrian Golden hamster model assessed as reduction in weight gain at 100 mg/kg, po administered for 1 week. The format is functional, organism-based. The note with it: Mesocricetus auratus. In short, it runs like this: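 Male Syrian Golden hamsters on 45% kCal HFD, dosed 100 mg/kg p.o. in 0.5% NaCMC for one week, 4 per group. Food intake and body weight recorded daily. At the end, animals were saline-perfused and liver and eWAT were excised and weighed. Paraffin sections stained with H&E and imaged at 20x.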

Assay [2] has as its system Syrian golden hamster. Nature of the assay: Induction of reverse cholestrol transport in high fat diet-induced dyslipidemia Syrian Golden hamster model assessed as increase in LCAT mRNA expression in liver at 100 mg/kg, po administered for 1 week by qRT-PCR analysis. The format is functional, organism-based. Particulars: Mesocricetus auratus.
The test system of assay [3] is Syrian golden hamster. Nature of the assay: Induction of reverse cholestrol transport in high fat diet-induced dyslipidemia Syrian Golden hamster model assessed as decrease in CYP7A1 mRNA expression in liver at 100 mg/kg, po administered for 1 week by qRT-PCR analysis. The format is functional, organism-based. Particulars: Mesocricetus auratus.
In assay [4] the test system is 3T3-L1. Nature of the assay: Anti-adipogenic activity in mouse 3T3L1 cells assessed as reduction in lipid accumulation at early differentiation stage at 20 uM measured up to 3 days by Oil Red O staining based leica microscopy. The format is functional, cell-based. Put shortly:
(§1)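 3T3-L1 or C3H10T1/2 cells given 20 µM compound in differentiation media for varied time periods, then stained with Oil red O. Imaged by microscopy at 10x, representative of three independent experiments.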

The species entered for assay [5] is Mus musculus. Briefly: Activation of Wnt3a/beta-catenin in mouse 3T3L1 cells assessed as down-regulation of cyclinD expression at 20 uM after 16 to 24 hrs by Western blot analysis. The format is cell-based. Put shortly: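 3T3-L1 cells given MDI differentiation media (0.5 mM IBMX, 5 µg/ml insulin, 250 nM dexamethasone) with or without 20 µM compound. Proteins isolated at 16 and 24 h and probed by Western blot for CDK2, CDK4, CDK6, cyclin D1 and D3. Densitometry normalized to actin, n=3, mean ± SD, Student t test.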

The subject of assay [6] is 3T3-L1. Nature of the assay: Induction of Wnt5a mRNA expression in mouse 3T3L1 cells at 20 uM by qRT-PCR analysis. The format is functional, cell-based. Put shortly: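 3T3-L1 cells induced with MDI differentiation medium with or without 20 µM. RNA isolated with TRIzol and 500 ng reverse-transcribed to cDNA for real-time PCR. n=3 with triplicates, mean ± SD; one-way ANOVA with Bonferroni post-test.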

In assay [7] the test system is 3T3-L1. Briefly: Cell cycle arrest in mouse 3T3L1 cells assessed as accumulation at G1/S phase at 20 uM after 24 hrs in presence of beta-catenin/TCF complex inhibitor FH353 by propidium iodide-staining based flow cytometry. The format is functional. Put shortly: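 3T3-L1 cells exposed to 20 µM with or without FH353 (10 µM) in differentiation medium for 16 and 24 hr. Cells fixed in ice-cold 70% ethanol, stained with PI (40 µg/ml, RNase A buffer, 30 min, room temperature) and analysed by flow cytometry; representative of three experiments.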

Assay [8] is filed under the species Mus musculus. Briefly: Activation of Wnt3a/beta-catenin in mouse 3T3L1 cells assessed as down-regulation of CDK2 expression at 20 uM after 16 to 24 hrs in presence of FH353 by Western blot analysis. The format is cell-based. In short, it runs like this: (§2)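 Confluent 3T3-L1 cells given differentiation media (IBMX/insulin/dexamethasone) with 20 µM compound, with or without the β-catenin/TCF inhibitor FH353 (10 µM). Proteins isolated at 16 and 24 h and Western blotted after SDS-PAGE and nitrocellulose transfer. Blocking in 5% milk/TBS-T, primary antibody overnight at 4 °C, chemiluminescent detection, β-actin control, three independent experiments.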

The species entered for assay [9] is Mus musculus. Nature of the assay: Activation of Wnt3a/beta-catenin in mouse 3T3L1 cells assessed as down-regulation of CDK6 expression at 20 uM after 16 to 24 hrs in presence of FH353 by Western blot analysis. The format is cell-based. Put shortly: as §2
The species named for assay [10] is Mus musculus. Briefly: Activation of Wnt3a/beta-catenin in mouse 3T3L1 cells assessed as down-regulation of FAS expression at 20 uM after 2 to 6 days in presence of FH353 by Western blot analysis. In kind it is cell-based.
Assay [11] has as its system Syrian golden hamster. Briefly: Anti-adipogenic activity in high fat diet-induced dyslipidemia Syrian Golden hamster model assessed as decrease in PPARgamma levels in eWAT at 100 mg/kg, po administered for 1 week by Western blot analysis. The format is functional, organism-based. The note with it: Mesocricetus auratus. Put shortly:
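Male Syrian golden hamsters (8–10 wk, 100–120 g) fed 45% kcal HFD for 4 days, then dosed orally at 100 mg/kg in 0.5% NaCMC for one week, n=4 per group. Fenofibrate 100 mg/kg p.o. used as positive control. Epididymal WAT proteins Western blotted, three independent experiments.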

For assay [12], the system named is Syrian golden hamster. Briefly: Induction of reverse cholestrol transport in high fat diet-induced dyslipidemia Syrian Golden hamster model assessed as increase in ApoA mRNA expression in liver at 100 mg/kg, po administered for 1 week by qRT-PCR analysis. The note with it: Mesocricetus auratus. The format is functional, organism-based.
For assay [13], the system named is 3T3-L1. Nature of the assay: Anti-adipogenic activity in mouse 3T3L1 cells assessed as reduction in lipid accumulation at 20 uM measured up to 7 days by Oil Red O staining based leica microscopy. The format is functional, cell-based. Put shortly: as §1
The species entered for assay [14] is Mus musculus. Nature of the assay: Activation of Wnt3a/beta-catenin in differentiated mouse 3T3L1 cells assessed as down-regulation of FAS protein expression at 20 uM after 16 to 24 hrs by Western blot analysis. Put shortly:
(§3)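 3T3-L1 preadipocytes grown to confluence in high-glucose DMEM/10% FBS, then given differentiation media (0.5 mM IBMX, 5 µg/ml insulin, 250 nM dexamethasone) with or without 20 µM compound. Protein isolated at set time points, lysed with protease/phosphatase inhibitors, BCA-quantified, resolved by 8–12% SDS-PAGE, immunoblotted with ECL detection. β-actin loading control, densitometry normalized to actin, n=3.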

The test system of assay [15] is 3T3-L1. Briefly: Upregulation of wnt3a protein expression in mouse 3T3L1 cells at 20 uM after 16 to 24 hrs by Western blot analysis. In kind it is functional, cell-based. In short, it runs like this:
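3T3-L1 cells given MDI with or without 20 µM; protein harvested at 16 and 24 hr. Lysates in ice-cold buffer with protease and phosphatase inhibitors were BCA-quantified, run on 8–12% SDS-PAGE, transferred to nitrocellulose and probed overnight at 4 °C. Detection by chemiluminescence, normalized to β-actin; three independent experiments.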

The species entered for assay [16] is Mus musculus. Briefly: Activation of Wnt3a/beta-catenin in differentiated mouse 3T3L1 cells assessed as upregulation of phosphorylated beta-catenin expression at 20 uM after 16 to 24 hrs by Western blot analysis. Put shortly: as §3
Assay [17] concerns 3T3-L1. Nature of the assay: Anti-adipogenic activity in mouse 3T3L1 pre-adipocytes in differentiation media assessed as reduction in lipid accumulation at 20 uM after 20 mins in presence of beta-catenin/TCF complex inhibitor FH353 by Oil Red O absorbance method. The format is functional, cell-based. Put shortly: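 3T3-L1 cells differentiated with 20 µM compound with or without FH353 (10 µM) in differentiation media. Oil red O extracted and absorbance read at 492 nm, n=3, mean ± SD, Student t test.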

Assay [18] is filed under the species Mus musculus. Briefly: Activation of Wnt3a/beta-catenin in mouse 3T3L1 cells assessed as down-regulation of AP2 expression at 20 uM after 2 to 6 days in presence of FH353 by Western blot analysis.

Activity calls are given as the source filed them. The calls are words filed in the database; no cut-off is given here.

On to `Cc1ccc(S(=O)(=O)N(Cc2cn(Cc3cccc(F)c3F)nn2)Cc2cn(S(=O)(=O)c3ccc(C)cc3)c3ccccc23)cc1`, for which the result in assay [1], in [2], in [3], in [4], in assay [5] and in [11] was Active. In addition, the outcome in assay [12], in [13], in assay [14], in assay [15] and in assay [16] was Active. Further, the outcome in assay [6], in [7], in assay [8], in [9], in [10] and in assay [17] was inactive. Further, in assay [18], the result was inactive.
